Assay outcomes deposited in PubChem by several laboratories.
PTEN del growth: PTEN-deleted cell growth suppression; viability, % at 10 µM; HCT116 PTEN-null viability, CellTiter-Glo, 60 h; stronger effect = lower value; 140,000 tested, 1.2% active;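 active = viability at or below a set limit, 4 SD under the median of all tested compounds, cut at about 3.7% in these data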;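 also: PTEN knockout HCT116 line with beta catenin targeted HCT116 as companion control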
Dynein cargo inh: dynein cargo transport inhibition. 3617.4 mouse cells, GR-EGFP nuclear translocation imaging; test concentration mostly 20 µM; stimulated with dexamethasone, 1 µM; stronger effect = lower value. 220,000 tested, 0.47% active. z-score, hits read low;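 active = plate z-score of nuclear minus cytoplasmic receptor signal below a set negative limit, without overly bright fluorescence or cell loss, cut at about -3.5 in these data, passing the limit was not always enough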;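 also: z-score of nuclear minus cytoplasmic ring GR-EGFP intensity difference per well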
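Buffer or medium: tet-free medium with charcoal-stripped serum / Also added: dexamethasone agonist, 1.0 µM final, for 30 min / Timing: induction 48 h, compound 1 h, agonist 30 min / Measured by: high-content fluorescence imaging after fixation / Read-out: nuclear-to-cytoplasmic GR-EGFP distribution per well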
Autophagy HCS: alters autophagy in cells; calls only at 10 µM (by protocol); MEF GFP-LC3 puncta imaging; test concentration mostly 10 µM; 190,000 tested, 0.98% active; AID 463193;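 active = percentage of spot-positive cells more than 3 SD above its plate mean, without a fluorescence outlier flag or 80% toxicity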;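 also: spot-positive cell cutoff set from DMSO-treated cells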
L major viab: inhibitors of Leishmania major promastigote growth | Leishmania major promastigotes, resazurin fluorescence viability | inhibition, % at 10 µM | 200,000 tested, 9% active; in the data active = inhibition above about 50%;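 also: promastigotes grown with compound for 44 hours at 28 °C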
HCT116 bCat-KO: beta-catenin-lacking colon tumor cell growth suppression; HCT116 beta-catenin knockout viability, CellTiter-Glo, 60 h; stronger effect = lower value; viability, % at 10 µM; 140,000 tested, 1.5% active; AID 818;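 active = viability at or under a set limit, the compound median less 4 SD, cut at about 6% in these data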;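 also: 0% = Hyamine 1622 control at 20 µM and 100% = untreated cell control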
Lmaj promast 1uM: blocks Leishmania major promastigote growth at 1 uM, repeat screen; shares compounds with L major viab; L. major promastigote growth, resazurin fluorescence, 48 h; inhibition, % at 1 µM; 1,100 tested, 13% active; AID 1258;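 active = inhibition above about 50% in both repeat tests, limit read from the data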
Active calls of the source: *. This is a sample that favours compounds with a hit; in the whole collection about 9.2% have one here.

`CCOCCCNC(=O)/C(C#N)=C/c1cc(C)c(O)c(C)c1` gave Dynein cargo inh 0.018, Autophagy HCS inactive and L major viab 3.
For CCCCc1nc2sc3c(=O)[nH]cnc3c2c2c1CCCC2 the results were Dynein cargo inh -0.44.
Screening Cc1cc(C)cc(OCC(=O)Nc2ccc3c(c2)OCO3)c1 returned Dynein cargo inh -0.6, Autophagy HCS inactive, L major viab 62* and Lmaj promast 1uM 17.
O=C(CCCCCCCC(=O)NNC(=O)Nc1ccccc1)NNC(=O)Nc1ccccc1 was read as PTEN del growth 95, Dynein cargo inh 0.38, Autophagy HCS inactive, L major viab -4 and HCT116 bCat-KO 94.
For O=C(Oc1ccc(Cl)c2cccnc12)c1cccc([N+](=O)[O-])c1 the results were PTEN del growth 22, Dynein cargo inh 0.44, Autophagy HCS inactive, L major viab 99*, HCT116 bCat-KO 26 and Lmaj promast 1uM 1.
Screening Cc1ccc(S(=O)(=O)ON2C(=O)c3ccccc3C2=O)c(C)c1 returned PTEN del growth 93, Dynein cargo inh -4.8*, Autophagy HCS inactive, L major viab -8 and HCT116 bCat-KO 86.
`O=C(COC(=O)/C=C/c1ccc(Cl)cc1)NCCN1C(=O)CSC1=O` gave Dynein cargo inh -0.38, Autophagy HCS inactive and L major viab 0.
`O=C(NCc1ccccc1Cl)C1CCN(S(=O)(=O)N2CCC3(CC2)OCCO3)CC1` gave PTEN del growth 95, Dynein cargo inh -0.91, Autophagy HCS inactive, L major viab -2 and HCT116 bCat-KO 90.
NC(=O)NC(=O)CSc1nc(C2CCCCC2)n(-c2ccccc2)n1 was read as PTEN del growth 94, Dynein cargo inh 0.35, Autophagy HCS inactive, L major viab 47 and HCT116 bCat-KO 95.
Cc1nnc(Sc2nc3ccccc3o2)c2ccccc12 was read as PTEN del growth 16, Dynein cargo inh -1.6, Autophagy HCS inactive, L major viab 64*, HCT116 bCat-KO 18 and Lmaj promast 1uM -3.
For Cc1ccccc1C(=O)Oc1ccc(Sc2ccc(O)cc2)cc1 the results were PTEN del growth 102, Dynein cargo inh 0.3, Autophagy HCS inactive, L major viab 54*, HCT116 bCat-KO 98 and Lmaj promast 1uM 1.
Screening CN1c2ccccc2C(=O)NC1c1ccc([N+](=O)[O-])s1 (stereo not drawn) returned Dynein cargo inh -0.12.
For Cc1snc(SCC(=O)N/N=C(\N)COc2cccc(C(F)(F)F)c2)c1C#N the results were PTEN del growth 101, Dynein cargo inh -0.99, Autophagy HCS inactive, L major viab -7 and HCT116 bCat-KO 115.
`Cc1cc2c(cc1C)CSC(c1ccccc1O)SC2` gave PTEN del growth 76, Dynein cargo inh 0.23, Autophagy HCS inactive, L major viab 97*, HCT116 bCat-KO 99 and Lmaj promast 1uM -9.
Screening O=C(C[n+]1ccccc1)c1ccc(-c2ccccc2)cc1 returned Dynein cargo inh -0.46, Autophagy HCS inactive, L major viab 96* and Lmaj promast 1uM 7.
For COc1cc(OC)c(N(C)S(=O)(=O)c2cccc(C(=O)NC(C)C3CC4CCC3C4)c2)cc1Cl (stereo not drawn) the results were Dynein cargo inh -0.21.
`COc1ccccc1-n1cc(C(=O)NCC(=O)N2CCN(c3ccccc3)CC2)c2ccccc2c1=O` gave PTEN del growth 111, Dynein cargo inh -0.54, Autophagy HCS inactive, L major viab -1 and HCT116 bCat-KO 105.
Screening Clc1ccccc1C(c1ccccc1)(c1ccccc1)n1ccnc1 returned Dynein cargo inh 2.1, Autophagy HCS inactive, L major viab 100* and Lmaj promast 1uM 88*.
N/C(CN1CCSCC1)=N\OCc1c(F)cccc1Cl was read as Dynein cargo inh -0.16.
For COc1ccc(CN2CCN(Cc3ccon3)CC2CCO)c(C)c1C (stereo not drawn) the results were Dynein cargo inh -0.21.
For COc1cc2c(cc1OC)C(c1ccc(-c3ccccc3Cl)o1)=NCC2 the results were PTEN del growth 17, Dynein cargo inh 0.97, Autophagy HCS inactive, L major viab 68*, HCT116 bCat-KO 16 and Lmaj promast 1uM 3.
`CS(=O)(=O)N(CC(=O)NCCC1=CCCCC1)C1CCCCC1` gave PTEN del growth 94, Dynein cargo inh 0.87, Autophagy HCS inactive, L major viab 4 and HCT116 bCat-KO 101.
For CCCNCC(O)COc1ccccc1C(=O)CCc1ccccc1 (stereo not drawn) the results were PTEN del growth 78, Dynein cargo inh -0.056, Autophagy HCS inactive, L major viab 31 and HCT116 bCat-KO 75.
For Cc1ccc(NC2(c3nnnn3-c3c(C)cccc3C)CCCCC2)cc1 the results were PTEN del growth 66, Dynein cargo inh -0.91, Autophagy HCS active, L major viab 97*, HCT116 bCat-KO 67 and Lmaj promast 1uM -3.
`CC(=O)NCC1CCCN(Cc2cn(-c3ccccc3F)nc2-c2cc(C)sc2C)C1` (stereo not drawn) gave Dynein cargo inh -0.4, Autophagy HCS inactive and L major viab 1.
`Cc1ccc(N2CC(C)Cn3c2nc2c3c(=O)n(CC(=O)OCc3ccccc3)c(=O)n2C)cc1C` (stereo not drawn) gave PTEN del growth 67, Dynein cargo inh -0.35, Autophagy HCS inactive, L major viab 59*, HCT116 bCat-KO 74 and Lmaj promast 1uM 15.
COc1ccc(N(C(=O)COc2cccc(C)c2)S(=O)(=O)c2ccc(C)cc2)cc1 was read as PTEN del growth 96, Dynein cargo inh -0.85, Autophagy HCS inactive, L major viab 52*, HCT116 bCat-KO 96 and Lmaj promast 1uM -12.
O=c1cc(O)sc2ccccc12 was read as PTEN del growth 97, Dynein cargo inh -0.34, Autophagy HCS inactive, L major viab -3 and HCT116 bCat-KO 106.
Screening Nc1n[nH]c(-c2ccccc2[N+](=O)[O-])n1 returned PTEN del growth 93, Dynein cargo inh 1.2, Autophagy HCS inactive, L major viab 60*, HCT116 bCat-KO 95 and Lmaj promast 1uM -4.
For COc1ccc(-c2nn(-c3ccccc3C)cc2CNCCc2cnc[nH]2)cc1F the results were Dynein cargo inh -0.31, Autophagy HCS inactive, L major viab 96* and Lmaj promast 1uM -20.
O=C(NCCOCc1ccccc1)C(c1ccccc1)c1ccccc1 was read as Dynein cargo inh 0.18, Autophagy HCS inactive and L major viab 21.
`Cc1nc2ccccn2c(=O)c1CCN1CCC(C(=O)c2ccc(F)cc2)CC1` gave PTEN del growth 81, Dynein cargo inh -0.37, Autophagy HCS inactive, L major viab 97*, HCT116 bCat-KO 80 and Lmaj promast 1uM 7.
